From PubChem
NR1D1 modulator: modulates human Rev-erb alpha binding to DNA; Rev-erbα–FITC-DNA binding, fluorescence polarization, 90 min; activity, % at 10 µM; actives 0.79% (n = 370,000);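 active = activity above about 14%, limit read from the data; passing the limit was not always enough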
NR2E3 ag-1: agonists of human NR2E3 nuclear receptor; Q9Y5X4; CHO-S Gal4-NCOR/VP16-NR2E3 two-hybrid, luciferase; inhibition of corepressor binding, % at 3.98 µM; actives 0.35% (n = 360,000);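 active = inhibition above the mean of all tested compounds plus 3 SD, cut at about 70% in these data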;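 note: higher means lower luciferase signal from less NR2E3 corepressor binding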
PG9 Ab binder: PG9 antibody binding by small molecule. TR-FRET gp120-PG9 antibody binding. inhibition, % at 6.7 µM. actives 0.43% (n = 360,000). AID 624416; in the data active = inhibition above about 8.5%
NR2E3 ag-2: NR2E3 (human) agonism | actives 0.12% (n = 320,000) | Q9Y5X4 | inhibition of corepressor binding, % at 4.78 µM | GST-NR2E3/biotin-RetCOR TR-FRET, 1536-well;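 active = percent inhibition above the cutoff of mean plus 3 SD of all tested compounds, set per screening campaign, cut at about 20% in these data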
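Material: NR2E3–RetCOR corepressor complex / Incubation: Compound–protein incubation for 5 h at 4 °C / Dosing: compound at 4.8 µM, single dose / Detection: time-resolved FRET / Benchmarks: high control biotin, low control 0.6% DMSO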
NR2E3 agonist cf: confirmation of human NR2E3 nuclear receptor agonists. shares compounds with NR2E3 ag-2. cell-free NR2E3 corepressor release, TR-FRET, 5 h. activation (reported as inhibition), % at 3.98 µM. actives 39% (n = 360). AID 2379; in the data active = activation above about 20%
PPARg-NCOR2 ag: releases PPARgamma from NCOR2 in NR2E3 counter-screen | actives 45% (n = 360) | shares compounds with NR2E3 ag-2 | inhibition, % at 3.98 µM | AID 504787 | TR-FRET PPARg-NCOR2 coregulator interaction, biochemical; in the data active = inhibition above about 20%
PG9 binder conf: PG9 antibody binding, confirmed | shares compounds with PG9 Ab binder | TR-FRET PG9 antibody binding, biochemical | inhibition, % at 6.7 µM | actives 90% (n = 1,500); in the data active = inhibition above about 9%
PGV04 Ab binding: binds control antibody PGV04 in PG9 binder counter-screen | shares compounds with PG9 Ab binder | TR-FRET PGV04 antibody-gp120 binding, biochemical | inhibition, % at 6.7 µM | actives 95% (n = 1,500) | AID 651604; in the data active = inhibition above about 9.5%
Large screens that a line does not name were inactive (follow-up assays come after a bar, where shown). A selection: hits, their analogues and other compounds. The true share with any hit is near 1.5%.

COc1ccc2cc(C#N)c(SCC(=O)N3CC(=O)Nc4ccccc43)nc2c1	none (no result: NR1D1 modulator, PG9 Ab binder)
Cc1onc(-c2ccccc2Cl)c1C(=O)Nc1nnc(-c2ccc(F)cc2)s1	none
Cc1onc(-c2ccccc2Cl)c1C(=O)Nc1nnc(-c2ccc(Br)cc2)s1	PG9 Ab binder 27, NR2E3 ag-2 22 | NR2E3 agonist cf inactive | PPARg-NCOR2 ag inactive | PG9 binder conf 31 | PGV04 Ab binding 49
C=CCOc1cccc(C2C(C(=O)c3cc4ccccc4o3)=C(O)C(=O)N2c2cc(C)on2)c1 (stereo not given)	PG9 Ab binder 17, NR2E3 ag-2 24 | NR2E3 agonist cf 31 | PPARg-NCOR2 ag 33 | PG9 binder conf 22 | PGV04 Ab binding 35
COC(=O)c1cc2c(-c3ccccc3)c(C)c3ccccn3c-2c1C(=O)OC	PG9 Ab binder 26, NR2E3 ag-2 28 | NR2E3 agonist cf 30 | PPARg-NCOR2 ag 29 | PG9 binder conf 35 | PGV04 Ab binding 53
C#CCCN([C@H](C(=O)OC)C(C)CC)S(=O)(=O)c1ccccc1Br (stereo not given in full)	none (no result: NR2E3 ag-1, PG9 Ab binder, NR2E3 ag-2)
CCC(Sc1nc(-c2ccccc2)c(C#N)c(=O)[nH]1)C(=O)Nc1cc(C)on1 (stereo not given)	PG9 Ab binder 28, NR2E3 ag-2 27 | NR2E3 agonist cf 20 | PPARg-NCOR2 ag 42 | PG9 binder conf 36 | PGV04 Ab binding 45
COc1cccc(C2C(C(=O)c3cc4ccccc4o3)=C(O)C(=O)N2c2cc(C)on2)c1 (stereo not given)	PG9 Ab binder 20, NR2E3 ag-2 27 | NR2E3 agonist cf 26 | PPARg-NCOR2 ag 26 | PG9 binder conf 17 | PGV04 Ab binding 25
CC(=O)N1CCN(c2ccc(NC(=O)c3ccc4c(c3)OCO4)cc2)CC1	none
COc1cccc2cc(C(=O)NCCN3CCOCC3)c(=O)oc12	none
CC(C)C[C@H](NC(=O)N1CC(=O)Nc2ccccc21)C(=O)N1CCC(C(=O)O)CC1	none
Cc1ccc(C(=O)C2=C(O)C(=O)N(Cc3cccnc3)C2c2cccc(Oc3ccccc3)c2)o1 (stereo not given)	PG9 Ab binder 48, NR2E3 ag-2 52 (no result: NR2E3 ag-1) | NR2E3 agonist cf 45 | PPARg-NCOR2 ag 41 | PG9 binder conf 47 | PGV04 Ab binding 54
C[C@@H]1/C=C/CC(=O)N[C@H](c2ccc3ccccc3c2)[C@H](C)/C=C/CC(=O)N[C@@H]1c1ccc2ccccc2c1	none (no result: NR2E3 ag-1, PG9 Ab binder, NR2E3 ag-2)
CSc1nc(-c2ccccc2)c(C#N)c(=O)[nH]1	PG9 Ab binder 15, NR2E3 ag-2 22 | NR2E3 agonist cf 22 | PPARg-NCOR2 ag 25 | PG9 binder conf 22 | PGV04 Ab binding 35
COc1ccccc1C1C(C(=O)c2cc3ccccc3o2)=C(O)C(=O)N1c1cc(C)on1 (stereo not given)	PG9 Ab binder 10, NR2E3 ag-2 22 | NR2E3 agonist cf 20 | PPARg-NCOR2 ag inactive | PG9 binder conf 18 | PGV04 Ab binding 32
CSc1nc(N)nc(SCC(=O)c2ccc(C)cc2)c1C#N	PG9 Ab binder 23, NR2E3 ag-2 47 | NR2E3 agonist cf inactive | PPARg-NCOR2 ag inactive | PG9 binder conf 27 | PGV04 Ab binding 35
Cc1c(NC(=O)c2ncn[nH]2)cccc1-c1nc2ccccc2s1	PG9 Ab binder 27, NR2E3 ag-2 20 | NR2E3 agonist cf inactive | PPARg-NCOR2 ag inactive | PG9 binder conf 33 | PGV04 Ab binding 51
COc1ccc(-c2ccc(-c3noc(-c4ccc(OC)c(OC)c4)n3)c(OC)n2)cc1	none (no result: NR2E3 ag-1, NR2E3 ag-2)
O=C(CSc1nc2ccccc2c(=O)n1Cc1ccccc1)NCc1ccco1	PG9 Ab binder 20, NR2E3 ag-2 31 | NR2E3 agonist cf inactive | PPARg-NCOR2 ag inactive | PG9 binder conf 21 | PGV04 Ab binding 25
